ChEMBL document CHEMBL1149663, “Design, synthesis and biological evaluation of 1,4-benzodiazepine-2,5-dione-based HDAC inhibitors” (Bioorg Med Chem Lett, 2007)
Calls of active or inactive are those of the source. The rule behind the calls is not given here.

How the values were obtained:
[1] = (§1) Antiproliferative activity against H661 cells after 48 hrs by XTT assay; format: functional, cell-based; settings: Homo sapiens, NCI-H661, 48 h
Method in brief: (§2)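 Non-small cell lung cancer H661 cells were treated for 48 h, and proliferation was read by XTT assay as % of untreated control. Each analogue was run in three to four independent experiments, each in triplicate. IC50 was taken from the proliferation curves as the concentration giving 50% inhibition of proliferation.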

[2] = Antiproliferative activity against H661 cells at 5 uM after 48 hrs by XTT assay; format: functional, Homo sapiens, NCI-H661; method in brief: as §2
NCI-H661 = assay: as §1; format: functional, cell-based; settings: Homo sapiens; method in brief: as §2

SMILES	IC50 [1]	Activity [2]	Activity (NCI-H661)
O=C(CCCCCN1C(=O)c2ccccc2N(Cc2ccccc2)C(=O)[C@@H]1Cc1ccccc1)NO	6 µM	40%	–
CC(/C=C/C(=O)NO)=C\[C@@H](C)C(=O)c1ccc(N(C)C)cc1 [TRICHOSTATIN]	0.085 µM	–	–
Cc1cc(C)cc(CN2C(=O)[C@H](Cc3ccccc3)N(CCCCCC(=O)NO)C(=O)c3ccccc32)c1	8 µM	80%	–
O=C(CC/C=C/CN1C(=O)c2ccccc2N(Cc2ccccc2)C(=O)[C@@H]1Cc1ccccc1)NO	8 µM	80%	–
Cc1cc(C)cc(CN2C(=O)[C@H](Cc3ccccc3)N(C/C=C/CCC(=O)NO)C(=O)c3ccccc32)c1	17 µM	–	–
O=C(CCCCCN1C(=O)c2ccccc2N(Cc2cccc3ccccc23)C(=O)[C@@H]1Cc1ccccc1)NO	16 µM	–	–
CN1C(=O)[C@H](Cc2ccccc2)N(CCCCCC(=O)NO)C(=O)c2ccccc21	–	–	inactive
